Results as given in ChEMBL document CHEMBL4196053, “Endoperoxide-8-aminoquinoline hybrids as dual-stage antimalarial agents with enhanced metabolic stability” (Eur J Med Chem, 2018).
Activity calls are given as the source filed them. The rule behind the calls is not given here.

How the values were obtained:
[1] = Half life in rat liver microsomes at […] in presence of NADPH by HPLC analysis; assay type: ADME, microsome
Plasmodium falciparum = assay: Antiplasmodial activity against chloroquine resistant Plasmodium falciparum W2 erythrocytic ring stage after 48 hrs using hypoxanthine by flow cytometric analysis; assay type: functional, organism-based; settings: W2, 48 h
Outline: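 Ring-stage W2 P. falciparum synchronized with 5% sorbitol, about 1% parasitemia in human erythrocytes. Cells fixed in 2% formaldehyde, stained with 1 nM YOYO-1, infected cells counted by flow cytometry. IC50 taken against untreated controls; two experiments, four replicates each.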

Huh-7 = assay: Cytotoxicity against human HuH7 cells assessed as reduction in cell viability at 10 uM after 48 hrs by Alamar blue assay; assay type: cell-based; settings: huh-7, 48 h
Outline: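 Huh-7 cells seeded and infected with P. berghei sporozoites as in the liver-stage assay, with compound added about 1 h before infection and DMSO vehicle in controls. Host cell viability read by AlamarBlue fluorescence 48 h post-infection.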

[2] = Intrinsic clearance in rat liver microsomes assessed per mg protein at […] in presence of NADPH by HPLC analysis; assay type: ADME, microsome; settings: read-out: CLH
Plasmodium berghei [3] = assay: Antiplasmodial activity against luciferase expressing Plasmodium berghei sporozoites infected in human HuH7 cells at 10 uM preincubated for 1 hr followed by parasite infection measured after 48 hrs by bioluminescence analysis relative to control; assay type: functional
Outline: (§1)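 Huh-7 hepatoma cells (1.0 × 10^4/well) seeded the day before. Compound-containing medium added about 1 h before infection with fresh firefly luciferase-expressing P. berghei sporozoites from Anopheles stephensi salivary glands, then spun 1700 g for 5 min. DMSO vehicle in controls. Parasite load read by bioluminescence 48 h post-infection. Initial screen at fixed concentrations; EC50 from nonlinear regression of normalized dose-response data.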

Plasmodium berghei [4] = assay: Antiplasmodial activity against luciferase expressing Plasmodium berghei sporozoites infected in human HuH7 cells at 2 uM preincubated for 1 hr followed by parasite infection measured after 48 hrs by bioluminescence analysis relative to control; assay type: functional; outline: as §1
[5] = Cytotoxicity against human Caco2 cells assessed as reduction in cell viability after 72 hrs by neutral red dye based assay; settings: Caco-2 cells
Outline: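 CaCo-2 cells grown in RPMI-1640 with 10% FBS and antibiotic-antimycotic at 37°C, 5% CO2. Exposed once confluent for 72 h to compound diluted in medium, organic solvent ≤1%. Medium then removed and cells washed with PBS.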

[6] = Selectivity index, ratio of CC50 for human Caco2 cells to IC50 for chloroquine resistant Plasmodium falciparum W2 erythrocytic ring stage; assay type: toxicity; settings: Caco-2 cells, read-out: Ratio CC50/IC50
Plasmodium berghei [7] = assay: Antiplasmodial activity against luciferase expressing Plasmodium berghei infected in human HuH7 cells preincubated for 1 hr followed by parasite infection measured after 48 hrs by bioluminescence analysis; assay type: functional, organism-based; settings: Huh-7; outline: as §1

Structure (SMILES)	half-life [1]	EC50 (Plasmodium falciparum)	Activity (Huh-7)	microsomal CLint [2]	Activity (Plasmodium berghei [3])	Activity (Plasmodium berghei [4])	CC50 at 72 h [5]	selectivity ratio [6]	EC50 (Plasmodium berghei [7])
COc1cc(NC(C)CCCNC(=O)C2CCC3(CC2)OOC2(OO3)C3CC4CC(C3)CC2C4)c2ncccc2c1Br (stereo not drawn)	14 min	16 nM	Toxic	99 µL/min/mg	Active	>50%	–	–	–
COc1cc(NC(C)CCCNCC2CCC3(CC2)OOC2(OO3)C3CC4CC(C3)CC2C4)c2ncccc2c1-c1ccc(C(F)(F)F)cc1 (stereo not drawn)	–	19 nM	Toxic	–	62%	Active	10300 nM	–	–
COc1cc(NC(C)CCCNCC2CCC3(CC2)OOC2(OO3)C3CC4CC(C3)CC2C4)c2ncccc2c1-c1ccoc1 (stereo not drawn)	–	120 nM	Toxic	–	Active	Active	–	–	–
COc1cc(NC(C)CCCNCC2CCC3(CC2)OOC2(OO3)C3CC4CC(C3)CC2C4)c2ncccc2c1-c1ccccc1 (stereo not drawn)	–	92 nM	Toxic	–	Active	Active	–	–	–
COc1cc(NC(C)CCCNC(=O)C2CCC3(CC2)OOC2(OO3)C3CC4CC(C3)CC2C4)c2ncccc2c1-c1ccoc1 (stereo not drawn)	–	76 nM	Non-Toxic	–	Active	>50%	> 50000 nM	> 600	2350 nM
COc1cc(NC(C)CCCNC(=O)C2CCC3(CC2)OOC2(OO3)C3CC4CC(C3)CC2C4)c2ncccc2c1-c1ccc(C(F)(F)F)cc1 (stereo not drawn)	100 min	60 nM	Non-Toxic	13.9 µL/min/mg	Active	>50%	> 50000 nM	> 1000	4120 nM
COc1cc(NC(C)CCCNC(=O)C2CCC3(CC2)OOC2(OO3)C3CC4CC(C3)CC2C4)c2ncccc2c1-c1ccccc1 (stereo not drawn)	42 min	204 nM	Non-Toxic	33 µL/min/mg	Active	>50%	> 50000 nM	–	1690 nM
COc1cc(NC(C)CCCNC(=O)C2CCC3(CC2)OOC2(OO3)C3CC4CC(C3)CC2C4)c2ncccc2c1-c1ccc(Br)cc1 (stereo not drawn)	–	61 nM	Non-Toxic	–	Active	>50%	> 50000 nM	> 1000	4440 nM
COc1cc(NC(C)CCCNC(=O)C2CCC3(CC2)OOC2(OO3)C3CC4CC(C3)CC2C4)c2ncccc2c1-c1ccc(C)cc1 (stereo not drawn)	87 min	141 nM	Non-Toxic	15.9 µL/min/mg	Active	>50%	> 50000 nM	–	1650 nM
CCOC(=O)C1CCC2(CC1)OOC1(OO2)C2CC3CC(C2)CC1C3 (stereo not drawn)	–	–	–	–	–	–	–	–	17300 nM
COc1cc(NC(C)CCCN)c2ncccc2c1-c1ccc(C)cc1 (stereo not drawn)	–	2350 nM	–	–	–	–	–	–	5430 nM
COc1cc(NC(=O)C2CCC3(CC2)OOC2(OO3)C3CC4CC(C3)CC2C4)c2ncccc2c1-c1ccc(Br)cc1 (stereo not drawn)	124 min	5670 nM	–	11.2 µL/min/mg	35%	–	–	–	–
COc1cc(NC(C)CCCNCC2CCC3(CC2)OOC2(OO3)C3CC4CC(C3)CC2C4)c2ncccc2c1-c1ccc(C)cc1 (stereo not drawn)	–	176 nM	Toxic	–	Active	Active	11700 nM	–	–
COc1cc(NC(C)CCCNCC2CCC3(CC2)OOC2(OO3)C3CC4CC(C3)CC2C4)c2ncccc2c1-c1ccc(F)cc1 (stereo not drawn)	–	99 nM	Toxic	–	Active	Active	–	–	–
COc1cc(NC(C)CCCNC(=O)C2CCC3(CC2)OOC2(OO3)C3CC4CC(C3)CC2C4)c2ncccc2c1-c1ccsc1 (stereo not drawn)	37 min	45 nM	Non-Toxic	37.4 µL/min/mg	Active	>50%	> 50000 nM	> 600	2110 nM
COc1cc(NC(C)CCCNC(=O)C2CCC3(CC2)OOC2(OO3)C3CC4CC(C3)CC2C4)c2ncccc2c1-c1ccc(F)cc1 (stereo not drawn)	40 min	57 nM	Non-Toxic	34.6 µL/min/mg	Active	>50%	> 50000 nM	> 1000	2380 nM
C[C@@H]1CC[C@H]2[C@@H](C)C(=O)O[C@@H]3O[C@@]4(C)CC[C@@H]1[C@]32OO4 [ARTEMISININ]	–	10 nM	–	–	–	–	–	–	–
COc1cc(NC(C)CCCNC(=O)C2CCC3(CC2)OOC2(OO3)C3CC4CC(C3)CC2C4)c2ncccc2c1-c1ccc(Cl)cc1 (stereo not drawn)	129 min	75 nM	Non-Toxic	10.7 µL/min/mg	Active	>50%	> 50000 nM	> 1000	2810 nM
COc1cc(NCCCNC(=O)C2CCC3(CC2)OOC2(OO3)C3CC4CC(C3)CC2C4)c2ncccc2c1-c1ccc(F)cc1 (stereo not drawn)	35 min	15 nM	Non-Toxic	39.6 µL/min/mg	Active	>50%	–	–	2610 nM
COc1cc(NC(=O)C2CCC3(CC2)OOC2(OO3)C3CC4CC(C3)CC2C4)c2ncccc2c1-c1ccccc1 (stereo not drawn)	42 min	287 nM	–	33 µL/min/mg	52%	–	–	–	–
COc1cc(NC(C)CCCNCC2CCC3(CC2)OOC2(OO3)C3CC4CC(C3)CC2C4)c2ncccc2c1-c1ccsc1 (stereo not drawn)	–	81 nM	Toxic	–	Active	Active	–	–	–
COc1cc(NC(=O)C2CCC3(CC2)OOC2(OO3)C3CC4CC(C3)CC2C4)c2ncccc2c1-c1ccc(Cl)cc1 (stereo not drawn)	125 min	4190 nM	–	11.1 µL/min/mg	37%	–	–	–	–
COc1cc(NCCCCNC(=O)C2CCC3(CC2)OOC2(OO3)C3CC4CC(C3)CC2C4)c2ncccc2c1-c1ccc(F)cc1 (stereo not drawn)	15 min	15 nM	Non-Toxic	92.4 µL/min/mg	Active	>50%	10200 nM	–	1110 nM
COc1cc(NC(C)CCCNCC2CCC3(CC2)OOC2(OO3)C3CC4CC(C3)CC2C4)c2ncccc2c1-c1ccc(Cl)cc1 (stereo not drawn)	–	–	Toxic	–	Active	Active	13200 nM	–	–
COc1cc(NC(=O)C2CCC3(CC2)OOC2(OO3)C3CC4CC(C3)CC2C4)c2ncccc2c1-c1ccc(F)cc1 (stereo not drawn)	60 min	916 nM	–	23.1 µL/min/mg	–	–	–	–	–
COc1cc(NCCCCCNC(=O)C2CCC3(CC2)OOC2(OO3)C3CC4CC(C3)CC2C4)c2ncccc2c1-c1ccc(F)cc1 (stereo not drawn)	25 min	17 nM	Non-Toxic	55.4 µL/min/mg	Active	>50%	–	–	1640 nM
